Consider 18 compounds from ChEMBL document CHEMBL1153568, “Synthesis and anticonvulsant activity of N-(2-hydroxyethyl) cinnamamide derivatives” (Eur J Med Chem, 2009).

Data set [1] concerns Mus musculus. The data set can be described thus: Protective index, ratio of TD50 for neurotoxicity to ED50 for anticonvulsant activity in ip dosed Kunming mouse. It counts as functional.
The nature of data set [2]: Neurotoxicity in ip dosed Kunming mouse by rotarod test. In kind it is toxicity, organism-based. As to conditions: in vivo. Background: In the rotarod test animals must keep their balance on a rotating rod.
In data set [3] the test system is Mus musculus. The data set can be described thus: Anticonvulsant activity in Kunming mouse assessed as protection against maximal electroshock-induced seizures at 30 mg/kg, ip after 4 hrs. It counts as functional, organism-based. On the set-up: dose 30 mg/kg. The gist of the method: (§1)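 Maximal electroshock test in mice, five per group, dosed i.p. with suspension in 1:19 DMSO/saline plus 0.5% methylcellulose; seizures evoked at 0.5 h or 4 h after dosing. Protection defined as abolition of hind leg tonic maximal extension; scored as number protected/number tested.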

The subject of data set [4] is Mus musculus. In words: Anticonvulsant activity in ip dosed Kunming mouse assessed as protection against maximal electroshock-induced seizures. In kind it is functional. The gist of the method: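 Phase II quantification: mice (ten per dose) dosed i.p. with compound suspended in 1:19 DMSO/saline, 0.5% methylcellulose; MES given 30 min later, protection being abolition of hind leg tonic extension. ED50, dose protecting 50% of animals, reported with 95% confidence limits.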

Data set [5] concerns Mus musculus. In words: Anticonvulsant activity against thiosemicarbazide-induced seizures in Kunming mouse assessed as clonic seizures of at 50 mg/kg, ip after 2.5 hrs. The following applies: route intraperitoneal. It counts as functional.
Data set [6] deals with Mus musculus. In words: Anticonvulsant activity against 3-mercaptopropionic acid-induced seizures in Kunming mouse assessed as clonic seizures of at 50 mg/kg, ip after 0.5 hrs. It counts as functional. As to conditions: route intraperitoneal. In short, it runs like this:
(§2)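 Mice given test agent i.p. as suspension in 1:19 DMSO/saline with 0.5% methylcellulose; 30 min later 60 mg/kg 3-mercaptopropionic acid in saline injected sc. Latency and duration of convulsions, latency and percentage lethality recorded over 1 h after convulsant; clonic and tonic seizure incidence reported as percent of animals.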

In data set [7] the test system is Mus musculus. In words: Anticonvulsant activity against 3-mercaptopropionic acid-induced seizures in Kunming mouse assessed as tonic seizures of at 50 mg/kg, ip after 0.5 hrs. As to conditions: route intraperitoneal. It counts as functional. The gist of the method: as §2
Data set [8] concerns Mus musculus. The data set can be described thus: Anticonvulsant activity against isoniazid-induced seizures in Kunming mouse assessed as clonic seizures of at 50 mg/kg, ip after 0.5 hrs. It counts as functional. The following applies: route intraperitoneal. The gist of the method:
(§3)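 Compounds suspended in 1:19 DMSO/saline containing 0.5% methylcellulose and given i.p.; after 30 min mice received isoniazid 250 mg/kg i.p., a dose convulsing 100% of animals. Each mouse housed singly and observed 1 h; percent of animals with clonic and tonic seizures, and lethality, recorded.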

Data set [9] relates to Mus musculus. The data set can be described thus: Anticonvulsant activity against subcutaneous pentylenetetrazole-induced seizures in Kunming mouse assessed as tonic seizures of at 50 mg/kg, ip after 0.5 hrs. In kind it is functional. In short, it runs like this: (§4)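 Test agent given i.p. (suspension in 1:19 DMSO/saline, 0.5% methylcellulose); 30 min later PTZ 85 mg/kg in saline given sc. Animals kept in individual cages, watched 30 min; clonic seizures, tonic seizures and deaths counted, expressed as percent.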

Data set [10] has as its system Mus musculus. The data set can be described thus: Toxicity in Kunming mouse assessed as thiosemicarbazide-induced lethality at 50 mg/kg, ip after 2.5 hrs. In kind it is organism-based. Further details: dose 50 mg/kg, route intraperitoneal. The following applies: in vivo.
Data set [11] has as its system Mus musculus. In words: Anticonvulsant activity against isoniazid-induced seizures in Kunming mouse assessed as tonic seizures of at 50 mg/kg, ip after 0.5 hrs. It counts as functional. The following applies: route intraperitoneal. The gist of the method:
as §3

The test system of data set [12] is Mus musculus. The data set can be described thus: Anticonvulsant activity against subcutaneous pentylenetetrazole-induced seizures in Kunming mouse assessed as clonic seizures of at 50 mg/kg, ip after 0.5 hrs. It counts as functional. The gist of the method: as §4
Data set [13] relates to Mus musculus. The data set can be described thus: Anticonvulsant activity against thiosemicarbazide-induced seizures in Kunming mouse assessed as tonic seizures of at 50 mg/kg, ip after 2.5 hrs. In kind it is functional. As to conditions: route intraperitoneal.
Data set [14] concerns Mus musculus. In words: Toxicity in Kunming mouse assessed as isoniazid-induced lethality at 50 mg/kg, ip after 0.5 hrs. It counts as organism-based. On the set-up: dose 50 mg/kg, route intraperitoneal. The following applies: in vivo. In short, it runs like this: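 Mice were dosed i.p. at 50 mg/kg with a suspension in 1:19 (vol/vol) DMSO/saline containing 0.5% methylcellulose. Isoniazid (250 mg/kg, i.p.) was given 30 min later. Mice were then housed singly and observed for 1 h, scoring clonic seizures, tonic seizures and deaths.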

The subject of data set [15] is Mus musculus. The data set can be described thus: Toxicity in Kunming mouse assessed as 3-mercaptopropionic acid-induced lethality at 50 mg/kg, ip after 0.5 hrs. In kind it is organism-based. Further details: dose 50 mg/kg, route intraperitoneal. The following applies: in vivo. In short, it runs like this:
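Compound given i.p. at 50 mg/kg as a suspension in 1:19 (vol/vol) DMSO/saline (0.9% NaCl) with 0.5% methylcellulose. At 30 min, 3-mercaptopropionic acid at 60 mg/kg in saline was injected sc. Convulsion latency and duration, and the latency and percentage of lethality, were recorded over the following 1 h.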

Data set [16] concerns Mus musculus. In words: Toxicity in Kunming mouse assessed as subcutaneous pentylenetetrazole-induced lethality at 50 mg/kg, ip after 0.5 hrs. As to conditions: in vivo, sc. It counts as organism-based. On the set-up: dose 50 mg/kg. In short, it runs like this: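 Test article at 50 mg/kg i.p. in 1:19 (vol/vol) DMSO/saline with 0.5% methylcellulose. After 30 min, pentylenetetrazole at 85 mg/kg in saline was given sc. Animals were caged individually and watched for 30 min, with clonic and tonic seizures and deaths counted.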

The subject of data set [17] is Mus musculus. The data set can be described thus: Anticonvulsant activity in Kunming mouse assessed as protection against maximal electroshock-induced seizures at 300 mg/kg, ip after 4 hrs. It counts as functional, organism-based. Further details: dose 300 mg/kg. The gist of the method: as §1
For orientation: Protection in the maximal electroshock model is a classic sign of anticonvulsant action.

Data set [18] deals with Mus musculus. In words: Anticonvulsant activity in Kunming mouse assessed as protection against maximal electroshock-induced seizures at 100 mg/kg, ip after 4 hrs. In kind it is functional, organism-based. On the set-up: dose 100 mg/kg. In short, it runs like this: as §1
The test system of data set [19] is Mus musculus. The data set can be described thus: Anticonvulsant activity in Kunming mouse assessed as protection against maximal electroshock-induced seizures at 100 mg/kg, ip after 30 mins. In kind it is functional, organism-based. On the set-up: dose 100 mg/kg. The gist of the method:
as §1

For data set [20], the system named is Mus musculus. The data set can be described thus: Anticonvulsant activity in Kunming mouse assessed as protection against maximal electroshock-induced seizures at 30 mg/kg, ip after 30 mins. It counts as functional, organism-based. On the set-up: dose 30 mg/kg. The gist of the method: as §1

Calls of active or inactive are those of the source.

For the compound `O=C(/C=C/c1ccccc1F)NCCO`, the “Ratio TD50/ED50” value with Mus musculus [1] came to 6.2. Further, the TD50 – broadly, the 50% point of the dose-response relation for the toxic effect studied – in data set [2] was determined as 219 mg/kg. Moreover, the outcome with Mus musculus [3] was inactive. In addition, the ED50 (commonly the dose that gives a 50% effect, or the effect in half of the subjects) in the data set with Mus musculus [4] amounted to 35.3 mg/kg.
Turning to `O=C(/C=C/c1ccccc1)NCCO` [IDROCILAMIDE], the Activity in the data set on Mus musculus [5] is 100%; in the data set on Mus musculus [6] it was 100%; with Mus musculus [7], 10%; in the data set on Mus musculus [8], 100%; with Mus musculus [9], 20%; with Mus musculus [10], 30%. For the same compound, the Activity in the data set with Mus musculus [11] amounted to 70%; with Mus musculus [12], 100%; in the data set with Mus musculus [13], 40%; in the data set on Mus musculus [14] it was 20%; in the data set on Mus musculus [15], 10%; with Mus musculus [16], 10%. In the data set on Mus musculus [1], the “Ratio TD50/ED50” value turned out to be 8.8. In data set [2], this compound came in with a TD50 of 155 mg/kg. The result with Mus musculus [3] was inactive. Besides, the 50% effective dose (ED50) with Mus musculus [4] stood at 17.7 mg/kg.
Consider `O=C(/C=C/c1ccc(Cl)cc1Cl)NCCO`, for which, in the data set with Mus musculus [17], the result was inactive.
On to `O=C(NCCO)c1ccccc1`, for which the result with Mus musculus [17] was inactive.
Consider `O=C(CCc1ccccc1)NCCO`, for which, in the data set with Mus musculus [17], the result was inactive.
`CN(C)c1ccc(/C=C/C(=O)NCCO)cc1`: the “Ratio TD50/ED50” value in the data set with Mus musculus [1] is 4.6. The compound further returned a TD50 in data set [2] of 304 mg/kg. The result in the data set on Mus musculus [18] was inactive. The ED50 with Mus musculus [4] was 66.1 mg/kg.
Consider `O=C(Cc1ccccc1)NCCO`, for which, in the data set on Mus musculus [17], the outcome was inactive.
Regarding `O=C(/C=C/c1ccccc1Cl)NCCO`, the “Ratio TD50/ED50” value in the data set on Mus musculus [1] stood at 2.6. The TD50 in data set [2] is 152 mg/kg. The result in the data set with Mus musculus [18] was inactive. The result with Mus musculus [19] was Active. The 50% effective dose (ED50) in the data set on Mus musculus [4] amounted to 59 mg/kg.
Consider `Cc1ccc(/C=C/C(=O)NCCO)cc1`, for which the outcome in the data set on Mus musculus [18] was inactive.
For the compound `COc1ccc(/C=C/C(=O)NCCO)cc1`, the outcome in the data set with Mus musculus [18] was inactive.
Consider `O=C(/C=C/c1ccc(Cl)cc1)NCCO`, for which, in the data set with Mus musculus [1], the “Ratio TD50/ED50” value is on record as 1.3. Moreover, in data set [2], the TD50 was 98.4 mg/kg. In the data set on Mus musculus [18], the result was inactive. In the data set with Mus musculus [4], the ED50 amounted to 73.4 mg/kg.
Take `O=C(/C=C/c1ccccc1Br)NCCO`: the “Ratio TD50/ED50” value in the data set on Mus musculus [1] is listed as 3.3. In addition, in data set [2], the TD50 turned out to be 228 mg/kg. In addition, in the data set with Mus musculus [18], the result was inactive. Moreover, the ED50 with Mus musculus [4] amounted to 68.2 mg/kg.
`NC(=O)N1c2ccccc2C=Cc2ccccc21` [CARBAMAZEPINE]: the Activity is listed as 100% in the data set with Mus musculus [5]; 100% with Mus musculus [6]; 0% in the data set with Mus musculus [7]; 50% with Mus musculus [8]; 0% with Mus musculus [9]; 20% in the data set on Mus musculus [10]. In addition, the Activity in the data set on Mus musculus [11] is recorded as 0%; with Mus musculus [12], 100%; with Mus musculus [13] it was 0%; in the data set with Mus musculus [14], 0%; with Mus musculus [16], 10%. Also, in the data set on Mus musculus [4], the 50% effective dose (ED50) was 8.8 mg/kg.
`O=C(/C=C/c1ccc2c(c1)OCO2)NCCO`: the “Ratio TD50/ED50” value with Mus musculus [1] was 3.3. The same compound displayed a TD50 in [2] of 105 mg/kg. Also, the result in the data set on Mus musculus [3] was inactive. Also, the ED50 with Mus musculus [4] stood at 32.4 mg/kg.
Consider `O=C(/C=C/c1ccc(Br)cc1)NCCO`, for which, in the data set with Mus musculus [1], the “Ratio TD50/ED50” value turned out to be 1.3. For the same compound, the TD50 in [2] amounted to 98.3 mg/kg. Further, the result in the data set on Mus musculus [18] was inactive. Further, the ED50 in the data set on Mus musculus [4] came to 76 mg/kg.
Turning to `O=C(/C=C/c1cccc(F)c1)NCCO`, the Activity in the data set on Mus musculus [5] amounted to 100%; with Mus musculus [6] it was 100%; in the data set with Mus musculus [7] it was 30%; in the data set on Mus musculus [9] it was 40%; in the data set with Mus musculus [10] it was 40%; in the data set on Mus musculus [12] it was 100%. Besides, the Activity is 50% in the data set on Mus musculus [13], 50% in the data set on Mus musculus [15] and 20% in the data set with Mus musculus [16]. Moreover, the “Ratio TD50/ED50” value in the data set on Mus musculus [1] came to 12.4. For the same compound, the TD50 in data set [2] was determined as 211 mg/kg. In the data set on Mus musculus [3], the outcome was inactive. Besides, in the data set on Mus musculus [20], the result was Active. For the same compound, the ED50 in the data set on Mus musculus [4] amounted to 17 mg/kg.
Consider `O=C(/C=C/c1cccc(Cl)c1)NCCO`, for which, in the data set with Mus musculus [1], the “Ratio TD50/ED50” value was 5.1. The compound also showed a TD50 in [2] of 127 mg/kg. Also, the result in the data set on Mus musculus [3] was inactive. The ED50 with Mus musculus [4] was 25 mg/kg. Further, the Activity in the data set with Mus musculus [14] is 20%.
As to `O=C(/C=C/c1ccc(F)cc1)NCCO`, the “Ratio TD50/ED50” value in the data set on Mus musculus [1] was 2.2. In data set [2], the TD50 turned out to be 98.3 mg/kg. Also, the outcome in the data set on Mus musculus [18] was inactive. For the same compound, in the data set on Mus musculus [19], the result was Active. Also, in the data set with Mus musculus [4], the ED50 worked out at 45.6 mg/kg.
